In ChEMBL document CHEMBL4334454, “Alkaloids Purified from Aristotelia chilensis Inhibit the Human α3β4 Nicotinic Acetylcholine Receptor with Higher Potencies Compared with the Human α4β2 and α7 Subtypes” (J Nat Prod, 2019):
Activity calls are given as the source filed them. The calls are words filed in the database; no cut-off is given here.

Assays:
Type in all cases: cell-based
[1] = biological target: T1, Neuronal acetylcholine receptor subunit alpha-7 (Homo sapiens, UniProt P36544); experiment: Antagonist activity at human AChR alpha7 transfected in rat GH3 cells assessed as decrease in epibatidine-induced calcium influx incubated for 1 hr by fluo-4 dye based assay
Method in brief: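 GH3-hα7 cells were seeded 72 h ahead, kept in HBSS/1% FBS (pH 7.4) 16–24 h, and loaded with Fluo-4 plus 2.5 mM probenecid for 1 h at 37 °C. After washing, cells were pretreated 5 min with varied alkaloid concentrations. 1.0 μM (±)-epibatidine was then added while fluorescence (488/510 nm) was recorded for 78 s. Data were normalized to the maximal epibatidine response, mean ± SD (n = 3). IC50 and nH were fitted.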

[2] = biological target: T2, Neuronal acetylcholine receptor; alpha4/beta2 (Homo sapiens, UniProt P17787+P43681); experiment: Agonist activity at human AChR alpha4beta2 transfected in human HEK293 cells assessed as increase in calcium influx incubated for 1 hr by fluo-4 dye based assay
[3] = biological target: T1, Neuronal acetylcholine receptor subunit alpha-7; experiment: Agonist activity at human AChR alpha7 transfected in rat GH3 cells assessed as increase in calcium influx incubated for 1 hr by fluo-4 dye based assay
[4] = biological target: T2, Neuronal acetylcholine receptor; alpha4/beta2; experiment: Antagonist activity at human AChR alpha4beta2 transfected in human HEK293 cells assessed as decrease in epibatidine-induced calcium influx incubated for 1 hr by fluo-4 dye based assay
Method in brief: (§1)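 HEK293-hα3β4 or HEK293-hα4β2 cells were seeded 72 h ahead, kept in HBSS/1% FBS (pH 7.4) 16–24 h, and loaded with Fluo-4 plus 2.5 mM probenecid for 1 h at 37 °C. After washing, cells were pretreated 5 min with alkaloid at varied concentrations. 0.1 μM (±)-epibatidine was then added while fluorescence (488/510 nm) was recorded for 78 s. Responses were normalized to the maximal epibatidine response, mean ± SD (n = 3). IC50 and nH came from concentration–response curves.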

Homo sapiens [5] = species: Homo sapiens; experiment: Selectivity index, ratio of IC50 for human AChR alpha4beta2 transfected in human HEK293 cells to IC50 for human AChR alpha3beta4 transfected in human HEK293 cells
[6] = biological target: T3, Neuronal acetylcholine receptor; alpha3/beta4 (Homo sapiens, UniProt P30926+P32297); experiment: Antagonist activity at human AChR alpha3beta4 transfected in human HEK293 cells assessed as decrease in epibatidine-induced calcium influx incubated for 1 hr by fluo-4 dye based assay
[7] = biological target: T2, Neuronal acetylcholine receptor; alpha4/beta2; experiment: Antagonist activity at human AChR alpha4beta2 transfected in human HEK293 cells assessed as decrease in epibatidine-induced calcium influx at 10 to 100 uM incubated for 1 hr by fluo-4 dye based assay relative to control; method in brief: as §1
Homo sapiens [8] = species: Homo sapiens; experiment: Selectivity index, ratio of IC50 for human AChR alpha7 transfected in rat GH3 cells to IC50 for human AChR alpha3beta4 transfected in human HEK293 cells
[9] = biological target: T1, Neuronal acetylcholine receptor subunit alpha-7; experiment: Antagonist activity at human AChR alpha7 transfected in […] cells assessed as decrease in epibatidine-induced calcium influx at 10 to 100 uM incubated for 1 hr by fluo-4 dye based assay relative to control
[10] = biological target: T3, Neuronal acetylcholine receptor; alpha3/beta4; experiment: Antagonist activity at human AChR alpha3beta4 transfected in human HEK293 cells assessed as decrease in epibatidine-induced calcium influx at 100 uM incubated for 1 hr by fluo-4 dye based assay relative to control; method in brief: as §1

T1 sequence (P36544 whole entry): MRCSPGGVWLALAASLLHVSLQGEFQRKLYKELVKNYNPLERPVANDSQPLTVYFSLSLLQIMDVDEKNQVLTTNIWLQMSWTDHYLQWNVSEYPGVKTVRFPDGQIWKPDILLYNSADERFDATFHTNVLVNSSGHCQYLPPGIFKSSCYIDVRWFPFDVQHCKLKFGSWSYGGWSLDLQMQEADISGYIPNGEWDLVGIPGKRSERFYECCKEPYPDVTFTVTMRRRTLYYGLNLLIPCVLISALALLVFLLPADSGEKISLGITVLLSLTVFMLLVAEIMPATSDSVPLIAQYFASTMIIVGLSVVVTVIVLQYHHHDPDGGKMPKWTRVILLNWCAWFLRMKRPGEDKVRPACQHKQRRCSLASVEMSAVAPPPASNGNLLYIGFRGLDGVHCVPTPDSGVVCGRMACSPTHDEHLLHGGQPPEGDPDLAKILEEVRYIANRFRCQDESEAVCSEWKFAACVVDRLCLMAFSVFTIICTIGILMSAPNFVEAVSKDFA
T2 sequence (P17787 whole entry): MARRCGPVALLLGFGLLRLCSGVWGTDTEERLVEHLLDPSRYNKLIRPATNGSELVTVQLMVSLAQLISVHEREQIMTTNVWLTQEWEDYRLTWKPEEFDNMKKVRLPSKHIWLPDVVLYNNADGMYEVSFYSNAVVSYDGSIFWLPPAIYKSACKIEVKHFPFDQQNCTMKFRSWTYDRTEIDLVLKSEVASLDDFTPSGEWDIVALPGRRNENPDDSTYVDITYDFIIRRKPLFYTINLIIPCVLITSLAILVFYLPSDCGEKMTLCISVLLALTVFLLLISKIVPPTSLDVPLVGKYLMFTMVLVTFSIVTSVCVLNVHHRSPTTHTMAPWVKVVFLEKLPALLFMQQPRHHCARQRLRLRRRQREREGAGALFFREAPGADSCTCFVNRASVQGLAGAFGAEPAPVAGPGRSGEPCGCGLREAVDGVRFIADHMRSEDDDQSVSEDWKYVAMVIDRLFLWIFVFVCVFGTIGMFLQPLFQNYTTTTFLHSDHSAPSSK
T2 sequence (P43681 whole entry): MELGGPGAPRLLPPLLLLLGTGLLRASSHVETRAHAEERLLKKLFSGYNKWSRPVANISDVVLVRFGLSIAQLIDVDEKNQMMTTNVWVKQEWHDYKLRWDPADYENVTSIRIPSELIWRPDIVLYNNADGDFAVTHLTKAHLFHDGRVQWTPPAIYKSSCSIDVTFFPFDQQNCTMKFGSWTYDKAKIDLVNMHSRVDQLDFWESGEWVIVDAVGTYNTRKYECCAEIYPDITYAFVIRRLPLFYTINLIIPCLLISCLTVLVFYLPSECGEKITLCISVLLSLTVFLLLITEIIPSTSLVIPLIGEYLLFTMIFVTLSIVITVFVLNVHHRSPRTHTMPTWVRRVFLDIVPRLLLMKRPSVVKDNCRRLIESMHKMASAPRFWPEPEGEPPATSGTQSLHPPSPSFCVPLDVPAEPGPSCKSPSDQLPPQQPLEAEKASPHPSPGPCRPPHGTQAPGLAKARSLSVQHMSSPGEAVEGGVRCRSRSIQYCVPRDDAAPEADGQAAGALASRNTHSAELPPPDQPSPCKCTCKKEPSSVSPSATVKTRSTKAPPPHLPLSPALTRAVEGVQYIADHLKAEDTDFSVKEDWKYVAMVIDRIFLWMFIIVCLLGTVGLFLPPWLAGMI
T3 sequence (P30926 whole entry): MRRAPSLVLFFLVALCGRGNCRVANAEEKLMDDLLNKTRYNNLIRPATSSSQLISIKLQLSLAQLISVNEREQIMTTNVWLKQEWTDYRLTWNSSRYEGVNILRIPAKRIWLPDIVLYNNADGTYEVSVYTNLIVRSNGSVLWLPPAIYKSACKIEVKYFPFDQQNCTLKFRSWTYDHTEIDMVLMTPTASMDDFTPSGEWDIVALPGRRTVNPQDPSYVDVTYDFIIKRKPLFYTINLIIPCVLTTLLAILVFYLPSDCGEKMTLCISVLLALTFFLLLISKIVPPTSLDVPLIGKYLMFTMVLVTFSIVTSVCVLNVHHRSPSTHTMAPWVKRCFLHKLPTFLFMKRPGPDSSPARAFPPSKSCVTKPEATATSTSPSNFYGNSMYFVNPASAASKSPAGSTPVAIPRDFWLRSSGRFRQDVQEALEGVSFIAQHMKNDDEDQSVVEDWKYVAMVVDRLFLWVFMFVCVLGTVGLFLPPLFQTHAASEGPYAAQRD
T3 sequence (P32297 whole entry): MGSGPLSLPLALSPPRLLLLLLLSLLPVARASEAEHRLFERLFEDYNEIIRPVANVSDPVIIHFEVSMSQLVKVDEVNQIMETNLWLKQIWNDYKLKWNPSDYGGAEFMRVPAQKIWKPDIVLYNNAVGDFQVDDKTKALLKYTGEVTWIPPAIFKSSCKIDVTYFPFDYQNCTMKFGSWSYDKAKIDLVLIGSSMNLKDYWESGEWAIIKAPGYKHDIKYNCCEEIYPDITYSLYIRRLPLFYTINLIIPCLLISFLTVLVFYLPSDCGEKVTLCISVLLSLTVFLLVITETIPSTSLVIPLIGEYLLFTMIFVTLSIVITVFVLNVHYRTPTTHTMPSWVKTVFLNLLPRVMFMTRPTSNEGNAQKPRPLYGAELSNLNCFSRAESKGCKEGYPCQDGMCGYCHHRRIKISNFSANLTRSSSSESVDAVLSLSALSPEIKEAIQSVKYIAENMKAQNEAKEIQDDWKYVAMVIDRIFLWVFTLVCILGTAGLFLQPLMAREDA

Structure (SMILES)	IC50 ([1]; read-out: IC50)	Activity [2]	Activity [3]	IC50 [4]	Ratio IC50 (Homo sapiens [5])	IC50 [6]	inhibition [7]	Ratio IC50 (Homo sapiens [8])	inhibition [9]	IC50 ([1]; gh3)	inhibition [10]
CC1=CC[C@@H]2C[C@H]1[C@@H](c1ccnc3ccccc13)NC2(C)C	45.3 µM	inactive	inactive	6.7 µM							
Clc1ccc(C2C[C@@H]3CC[C@H]2N3)cn1 (mixture of isomers)		Active	Active								
CC1(C)N[C@@H]2Cc3c([nH]c4ccccc34)[C@]3(C)CC[C@H]1C[C@H]23	27 µM	inactive	inactive	3.4 µM	8.4	0.4 µM	100%	67.5	100%		
CC1(C)[C@@H]2C[C@@H]3[C@H]4C[C@@]5(Nc6ccccc6[C@@H]5N41)[C@]3(C)CC2=O		inactive	inactive	145 µM		167 µM	inactive		inactive	Not Active	40%
